Active and inactive are the calls of the source.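 How the source made its calls: active means maximum inhibition above 30% at any tested concentration, with a dose response curve fitted; inactive means no inhibition at any dose or no dose response curve.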

This assay is described as follows: thallium flux inhibition in parental HEK293 cells, SAR follow-up, counter-screen for KCNK9 inhibitor project, cell-based, FluxOR thallium flux, concentration-response, set 2 (AID 540324). The settings on record: FluxOR fluorescence ratio; series mostly up to 30 µM. The essentials:
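Also added: K+/Tl+ sulfate stimulus, 5x stock; system: parental HEK293 cells; times: dye loading 90 min at room temperature in dark, compound exposure 20 min; replicates: at least duplicate; doses: 10 concentrations; technique: FluxOR thallium-flux fluorescence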
On the technique in general: Counterscreens check selectivity or assay interference.
On to `CCOc1ccccc1NC(=O)c1cccc(NC(=O)c2cccc(OC)c2)c1`, for which the outcome was inactive. As for `CCOc1ccccc1NC(=O)c1cccc(NC(=O)C(C)(C)C)c1`, the result was inactive. Take `COc1ccccc1C(=O)Nc1cccc(NC(=O)c2ccccc2C(C)C)c1`: the outcome was inactive. As for `COc1ccccc1C(=O)Nc1cccc(NC(=O)c2ccccc2C)c1`, the entry is “inactive”; as for `Cc1ccc(-c2n[nH]c(=S)n2C(C)C2CC3CCC2C3)cc1` (stereo unspecified), “inactive”.

On to `COc1ccc(C(=O)Nc2cccc(NC(=O)c3ccccc3)c2)cc1`, for which the result was inactive. For the compound `CCOc1ccccc1C(=O)Nc1cccc(NC(=O)C2CCCC2)c1`, the outcome was inactive. The entry for `Cc1cccc(-c2n[nH]c(=S)n2C(C)C2CC3CCC2C3)c1` (stereo unspecified) is “inactive”; for `CC(C)(C)c1ccc(C(=O)Nc2cccc(NC(=O)c3ccccc3)c2)cc1` it is “inactive”; for `Cc1cccc(C(=O)Nc2cccc(NC(=O)c3ccc(Cl)cc3)c2)c1` it is “inactive”. As to `CCOc1ccccc1NC(=O)c1cccc(NC(=O)c2cccc(C)c2)c1`, the outcome was inactive. On to `Cc1cccc(C(=O)Nc2cccc(NC(=O)c3ccccc3C(C)C)c2)c1`, for which the result was inactive. As to `CCOc1ccccc1NC(=O)c1cccc(NC(=O)c2cccc(Cl)c2)c1`, the result was inactive. As for `O=C(Nc1cccc(NC(=O)c2ccoc2)c1)c1ccccc1`, the entry is “inactive”. As for `O=C(Nc1cccc(NC(=O)c2cccc(Cl)c2)c1)c1ccccc1`, the entry is “inactive”; as for `COc1ccccc1NC(=O)c1cccc(NC(=O)c2ccccc2)c1`, “inactive”; as for `CCOc1ccc(NC(=O)c2cccc(NC(=O)C3CCCC3)c2)cc1`, “inactive”. As to `Cc1cccc(C(=O)Nc2cccc(NC(=O)c3cccc(C)c3)c2)c1`, the result was inactive.

Consider `O=C(Nc1cccc(NC(=O)C2CCCCC2)c1)c1ccccc1`, for which the result was inactive. As to `O=C(Nc1cccc(NC(=O)c2cccs2)c1)c1ccccc1`, the outcome was inactive.

On to `O=C(Nc1cccc(NC(=O)c2ccncc2)c1)c1ccccc1`, for which the outcome was inactive. The entry for `CC(c1ccccc1)n1c(-c2ccco2)n[nH]c1=S` (stereo unspecified) is “inactive”. `COc1ccccc1NC(=O)c1cccc(NC(=O)CC2CCCC2)c1`: the result was inactive.

For `CCOc1ccccc1NC(=O)c1cccc(C(=O)NC2CCCC2)c1`, the result was inactive. Take `CCOc1ccccc1NC(=O)c1cccc(NC(=O)c2ccccc2)c1`: the result was inactive.

For `CC(C1CC2CCC1C2)n1c(-c2ccsc2)n[nH]c1=S` (stereo unspecified), the result was inactive.

As to `CCOc1ccccc1NC(=O)c1cccc(NC(=O)c2ccccc2OC(F)(F)F)c1`, the outcome was inactive. For the compound `Cc1cccc(C(=O)Nc2cccc(NC(=O)c3ccc(N(C)C)cc3)c2)c1`, the result was inactive. For the compound `CC(C1CC2CCC1C2)n1c(-c2ccco2)n[nH]c1=S` (stereo unspecified), the result was inactive. Consider `CCOc1ccccc1NC(=O)c1cccc(NC(=O)c2ccccc2OC)c1`, for which the outcome was inactive. As for `O=C(Nc1cccc(NC(=O)c2ccc(C(F)(F)F)cc2)c1)c1ccccc1`, the result was inactive. Take `CCOc1ccccc1NC(=O)c1cccc(NC(=O)c2ccc(Cl)cc2)c1`: the result was inactive. Regarding `O=C(Nc1cccc(NC(=O)c2ccccc2Cl)c1)c1ccccc1`, the result was inactive. As for `CC(C1CC2CCC1C2)n1c(-c2ccoc2)n[nH]c1=S` (stereo unspecified), the entry is “inactive”.

With `O=C(Nc1cccc(NC(=O)c2ccc(F)cc2)c1)c1ccccc1`, the result was inactive. Regarding `CCOc1ccccc1NC(=O)c1cccc(NC(=O)c2ccc(C(F)(F)F)cc2)c1`, the outcome was inactive.

The values are drawn from PubChem BioAssay AID540324 (Johns Hopkins Ion Channel Center, 2011).
